Measurements as given in ChEMBL document CHEMBL1149461, “Synthesis and structure-activity relationship studies of CD4 down-modulating cyclotriazadisulfonamide (CADA) analogues” (J Med Chem, 2006).

How the values were obtained:
MT4 [1] = test: Inhibition of CD4 antigen expression in MT4 cells; type: functional, cell-based; details: Homo sapiens
Procedure, shortened: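 MT-4 cells were labelled with FITC-conjugated anti-CD4 mAb to read surface CD4 by mean fluorescence intensity. IC50 is the concentration giving 50% loss of cell-surface CD4. Top concentrations tested were 15 or 75 µM. Where 50% reduction was not reached, the value is reported as a lower limit based on the highest concentration used.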

[2] = test system: Human immunodeficiency virus 1; test: Antiviral activity against HIV1 NL4.3 in MT4 cells; type: functional, organism-based; details: Human immunodeficiency virus 1, NL4.3, MT4
MT4 [3] = test: Cytotoxicity against MT4 cells; type: functional; details: Homo sapiens

Work on `C=C1CN(S(=O)(=O)c2ccc(C)cc2)CCCN(Cc2ccccc2)CCCN(S(=O)(=O)c2cccc3c(N(C)C)cccc23)C1` yielded an IC50 (MT4 [1]; read-out: IC50) of 1.3 µM, an IC50 (MT4 [1]; read-out: Log IC50 (converted)) of 1.29 µM and an IC50 [2] of 9.5 µM. For the same molecule, the CC50 (MT4 [3]) was > 75 µM.

`C=C1CN(S(=O)(=O)c2ccc(OC)cc2)CCCNCCCN(S(=O)(=O)c2ccc(OC)cc2)C1` showed an IC50 (MT4 [1]; read-out: IC50) of 5.3 µM, an IC50 (MT4 [1]; read-out: Log IC50 (converted)) of 5.25 µM and an IC50 [2] of 6.3 µM. It also gave a CC50 (MT4 [3]) of 43 µM.

For `C=C1CN(S(=O)(=O)c2ccc(OC)cc2)CCCN(CCC(C)C)CCCN(S(=O)(=O)c2ccc(OC)cc2)C1`, the IC50 (MT4 [1]; read-out: IC50) was 0.29 µM, the IC50 (MT4 [1]; read-out: Log IC50 (converted)) was 0.288 µM and the IC50 [2] was 0.63 µM. The CC50 (MT4 [3]) was 53 µM.

With `C=C1CN(S(=O)(=O)c2ccc(Br)cc2)CCCN(C(=O)OCC)CCCN(S(=O)(=O)c2ccc(Br)cc2)C1` the IC50 (MT4 [1]; read-out: IC50) was 12.4 µM, the IC50 (MT4 [1]; read-out: Log IC50 (converted)) was 12.3 µM and the CC50 (MT4 [3]) was 29 µM.

In the case of `C=C1CN(S(=O)(=O)c2ccc(OC)cc2)CCCN(Cc2ccccc2)CCCN(S(=O)(=O)c2ccc(OC)cc2)C1`, the IC50 (MT4 [1]; read-out: IC50) is reported as 0.22 µM, the IC50 (MT4 [1]; read-out: Log IC50 (converted)) is reported as 0.219 µM and the IC50 [2] is reported as 0.62 µM. It also gave a CC50 (MT4 [3]) of 26 µM.

With `C=C1CN(S(=O)(=O)c2ccc(C)cc2)CCCN(CC2CCCCC2)CCCN(S(=O)(=O)c2cccc3c(N(C)C)cccc23)C1` the IC50 (MT4 [1]; read-out: IC50) was 0.61 µM, the IC50 (MT4 [1]; read-out: Log IC50 (converted)) was 0.617 µM and the IC50 [2] was 1.8 µM. For the same molecule, the CC50 (MT4 [3]) was 49 µM.
